Data reported in publication PMC2755653 (Journal of pharmaceutical sciences, 2009).

Columns and labels:
MDCKII-WT cells = assay: Cellular accumulation of radiolabeled drug in MDCKII-WT cell monolayers; assay type: cell-based, canine; details: for increase in cellular accumulation compared to control: 0.03% w/w Pluronic P85 (CMC)
[1] = Cell-free equilibrium dialysis with Pluronic P85; assay type: physicochemical; details: for time to equilibrium: equilibrium dialysis, MWCO 50,000 membrane, 37°C
Outline: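 Two-chamber dialysis across a 50,000 Da MWCO membrane at 37°C, stirred, in pH 7.4 HEPES/bicarbonate buffer. Radiolabeled test compound was in the donor and buffer in the receiver. Below CMC, P85 was on both sides. For micellar levels, the receiver held 0.025% w/w and the donor target plus 0.005% w/w. Free fraction was receiver/donor concentration; a transfer-rate model was fitted.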

P-gp = P-gp (Homo sapiens, UniProt P08183); assay: Cellular accumulation of radiolabeled drug in MDCKII-MDR1 cell monolayers; assay type: cell-based; details: for change in cellular accumulation at Pluronic P85 concentrations above the CMC / change in cellular accumulation with Pluronic P85 up to the CMC / cellular accumulation at 0.5% w/w P85 versus control without P85 / increase in cellular accumulation compared to control: MDR1 cells; for (WT/MDR1) accumulation ratio: nelfinavir
P-gp, sequence (P08183 whole entry): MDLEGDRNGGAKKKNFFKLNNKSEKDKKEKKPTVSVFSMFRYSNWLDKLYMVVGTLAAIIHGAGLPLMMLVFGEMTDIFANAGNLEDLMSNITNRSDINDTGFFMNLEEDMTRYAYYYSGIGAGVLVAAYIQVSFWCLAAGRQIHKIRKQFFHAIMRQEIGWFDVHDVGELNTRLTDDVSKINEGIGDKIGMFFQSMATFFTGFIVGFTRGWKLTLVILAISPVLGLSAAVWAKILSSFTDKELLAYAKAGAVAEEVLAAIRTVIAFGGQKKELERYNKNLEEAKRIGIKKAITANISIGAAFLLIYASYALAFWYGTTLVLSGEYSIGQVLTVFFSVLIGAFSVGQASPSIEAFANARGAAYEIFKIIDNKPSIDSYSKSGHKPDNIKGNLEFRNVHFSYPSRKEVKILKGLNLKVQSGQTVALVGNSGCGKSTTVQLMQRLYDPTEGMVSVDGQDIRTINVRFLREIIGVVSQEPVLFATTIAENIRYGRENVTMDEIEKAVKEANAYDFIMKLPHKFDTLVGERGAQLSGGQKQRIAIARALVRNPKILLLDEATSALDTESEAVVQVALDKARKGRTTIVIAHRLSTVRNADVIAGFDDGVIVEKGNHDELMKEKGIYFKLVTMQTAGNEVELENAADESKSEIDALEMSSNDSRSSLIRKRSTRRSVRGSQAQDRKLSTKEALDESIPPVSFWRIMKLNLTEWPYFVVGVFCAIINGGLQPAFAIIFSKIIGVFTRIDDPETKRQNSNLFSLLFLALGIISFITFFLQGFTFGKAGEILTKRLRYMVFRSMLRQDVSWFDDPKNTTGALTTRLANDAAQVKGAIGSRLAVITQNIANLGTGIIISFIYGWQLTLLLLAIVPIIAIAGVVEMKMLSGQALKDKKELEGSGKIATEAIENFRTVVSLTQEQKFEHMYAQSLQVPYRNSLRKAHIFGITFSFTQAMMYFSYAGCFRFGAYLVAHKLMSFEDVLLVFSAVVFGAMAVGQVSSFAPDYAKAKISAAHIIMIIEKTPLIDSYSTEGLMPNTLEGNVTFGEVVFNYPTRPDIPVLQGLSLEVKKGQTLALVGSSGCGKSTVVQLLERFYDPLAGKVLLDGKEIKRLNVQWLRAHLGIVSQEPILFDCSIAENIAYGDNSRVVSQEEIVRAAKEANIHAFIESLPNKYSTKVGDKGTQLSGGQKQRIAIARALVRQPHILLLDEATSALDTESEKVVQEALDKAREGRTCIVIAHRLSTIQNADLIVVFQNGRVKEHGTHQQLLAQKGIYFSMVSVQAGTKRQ

[2] = cited from earlier work
[3] = at the CMC of Pluronic P85 (0.03% w/w; printed 0.035% w/w for nelfinavir)

**Q.** Which “increase in nelfinavir accumulation compared to control” value (MDCKII-WT cells; highest concentration of GF120918 used) does the source give for `COc1cc2c(cc1OC)CN(CCc1ccc(NC(=O)c3cccc4c(=O)c5cccc(OC)c5[nH]c34)cc1)CC2` [GF120918] here?
**A.** 5 fold

**Q.** And the “Emax (maximal effect on nelfinavir accumulation)” value (MDCKII-WT cells; sigmoid Emax model, mean ± SE)?
**A.** 4.76 ± 0.2 DPM normalized to stock / mg protein

**Q.** With `Nc1nc(NC2CC2)c2ncn([C@H]3C=C[C@@H](CO)C3)c2n1` [abacavir] as the compound, how does the “change in cellular accumulation at Pluronic P85 concentrations above the CMC” value (MDCKII-WT cells) read?
**A.** significant decline

**Q.** What about the “change in cellular accumulation with Pluronic P85 up to the CMC” value (“change in cellular accumulation … to the CMC” below) (MDCKII-WT cells) of the same compound?
**A.** no significant increase

**Q.** And the “drug associated with the micelles” value ([1]; 0.5% w/w Pluronic P85)?
**A.** roughly 10%

**Q.** What about the equilibrium free fraction ([1]; 0.5% w/w Pluronic P85) of the same compound?
**A.** 0.871 ± 0.095

**Q.** What about the equilibrium free fraction ([1]; absence of Pluronic P85) of the same compound?
**A.** 1.057 ± 0.212

**Q.** And the equilibrium free fraction [1, 3]?
**A.** 0.984 ± 0.083

**Q.** And the time to equilibrium [1]?
**A.** ~ 20 hrs

**Q.** And the “change in cellular accumulation at Pluronic P85 concentrations above the CMC” value (P-gp)?
**A.** significant decline

**Q.** What about the “change in cellular accumulation … to the CMC” value (P-gp) of the same compound?
**A.** significant increase

**Q.** Which “change in cellular accumulation at Pluronic P85 concentrations above the CMC” value (MDCKII-WT cells) does the source give for `OC[C@@H](O)[C@@H](O)[C@H](O)[C@H](O)CO` [mannitol] here?
**A.** no effect

**Q.** And the equilibrium free fraction ([1]; 0.1% w/w Pluronic P85)?
**A.** 0.968 ± 0.04

**Q.** What about the equilibrium free fraction ([1]; absence of Pluronic P85) of the same compound?
**A.** 0.994 ± 0.06

**Q.** What about the time to equilibrium [1] of the same compound?
**A.** ~ 15 hrs

**Q.** And the “change in cellular accumulation at Pluronic P85 concentrations above the CMC” value (P-gp)?
**A.** no effect

**Q.** With `Cc1c(O)cccc1C(=O)N[C@@H](CSc1ccccc1)[C@H](O)CN1C[C@H]2CCCC[C@H]2C[C@H]1C(=O)NC(C)(C)C` [nelfinavir] as the compound, how does the “cellular accumulation at 0.5% w/w P85 versus control without P85” value (MDCKII-WT cells) read?
**A.** significantly lower than WT control

**Q.** What about the “change in cellular accumulation at Pluronic P85 concentrations above the CMC” value (MDCKII-WT cells) of the same compound?
**A.** decreased significantly

**Q.** And the “change in cellular accumulation … to the CMC” value (MDCKII-WT cells)?
**A.** no statistically significant enhancement

**Q.** And the “increase in cellular accumulation compared to control” value (MDCKII-WT cells)?
**A.** 1.3 fold

**Q.** And the drug free ([1]; 0.1% w/w Pluronic P85)?
**A.** 20%

**Q.** And the equilibrium free fraction ([1]; 0.1% w/w Pluronic P85)?
**A.** 0.194 ± 0.02

**Q.** What about the drug free ([1]; 0.5% w/w Pluronic P85) of the same compound?
**A.** 5%

**Q.** And the equilibrium free fraction ([1]; absence of Pluronic P85)?
**A.** 0.953 ± 0.109

**Q.** What about the equilibrium free fraction [1, 3] of the same compound?
**A.** 0.941 ± 0.045

**Q.** What about the time to equilibrium [1] of the same compound?
**A.** ~ 50 hrs

**Q.** What about the “cellular accumulation at 0.5% w/w P85 versus control without P85” value (P-gp) of the same compound?
**A.** not statistically different

**Q.** And the “change in cellular accumulation at Pluronic P85 concentrations above the CMC” value (P-gp)?
**A.** decreased significantly

**Q.** And the “change in cellular accumulation … to the CMC” value (P-gp)?
**A.** increased significantly

**Q.** What about the “increase in cellular accumulation compared to control” value (P-gp; 0.03% w/w Pluronic P85) of the same compound?
**A.** 6 fold

**Q.** And the “(WT/MDR1) accumulation ratio” value (P-gp; 0.03% w/w P85)?
**A.** 1.4

**Q.** What about the “(WT/MDR1) accumulation ratio” value (P-gp; 0.5% w/w P85 (highest dose)) of the same compound?
**A.** 1.23

**Q.** What about the “(WT/MDR1) accumulation ratio” value (P-gp; absence of P85, 3 h accumulation) of the same compound?
**A.** 6

**Q.** With `CC(C)(C)NC(=O)[C@@H]1C[C@@H]2CCCC[C@@H]2CN1C[C@@H](O)[C@H](Cc1ccccc1)NC(=O)[C@H](CC(N)=O)NC(=O)c1ccc2ccccc2n1` [saquinavir] as the compound, how does the “cellular accumulation at 0.5% w/w P85 versus control without P85” value (MDCKII-WT cells) read?
**A.** not significantly different

**Q.** What about the “change in cellular accumulation at Pluronic P85 concentrations above the CMC” value (MDCKII-WT cells) of the same compound?
**A.** decline in accumulation

**Q.** What about the “change in cellular accumulation … to the CMC” value (MDCKII-WT cells) of the same compound?
**A.** significant increase in accumulation

**Q.** What about the drug free ([1]; 0.5% w/w Pluronic P85) of the same compound?
**A.** 7%

**Q.** And the equilibrium free fraction ([1]; 0.5% w/w Pluronic P85)?
**A.** 0.068 ± 0.007

**Q.** And the equilibrium free fraction ([1]; absence of Pluronic P85)?
**A.** 0.827 ± 0.114

**Q.** And the equilibrium free fraction [1, 3]?
**A.** 0.744 ± 0.031

**Q.** What about the “cellular accumulation at 0.5% w/w P85 versus control without P85” value (P-gp) of the same compound?
**A.** not significantly different

**Q.** And the “change in cellular accumulation at Pluronic P85 concentrations above the CMC” value (P-gp)?
**A.** decline in accumulation

**Q.** And the “change in cellular accumulation … to the CMC” value (P-gp)?
**A.** significant increase in accumulation

**Q.** What does the source list for `CC[C@]1(O)C[C@@H]2CN(CCc3c([nH]c4ccccc34)[C@@](C(=O)OC)(c3cc4c(cc3OC)N(C)[C@H]3[C@@](O)(C(=O)OC)[C@H](OC(C)=O)[C@]5(CC)C=CCN6CC[C@]43[C@@H]65)C2)C1` [vinblastine]?
**A.** change in cellular accumulation at Pluronic P85 concentrations above the CMC (MDCKII-WT cells): significant only at 0.5% w/w; increase in cellular accumulation compared to control (MDCKII-WT cells): 3 fold; change in cellular accumulation at Pluronic P85 concentrations above the CMC (P-gp): significant only at 0.5% w/w; increase in cellular accumulation compared to control (P-gp; 0.05% w/w Pluronic P85 (maximum)): 21 fold; increase in cellular accumulation compared to control (P-gp; 0.5% w/w Pluronic P85): 10 fold; log P [2]: 1.89
